ChEMBL document CHEMBL1149634, “1-Acylthiosemicarbazides, 1,2,4-triazole-5(4H)-thiones, 1,3,4-thiadiazoles and hydrazones containing 5-methyl-2-benzoxazolinones: synthesis, analgesic-anti-inflammatory and antimicrobial activities” (2007)
≈ marks a conversion by molar mass, not a printed value.

Tests used:
Staphylococcus aureus = test: Antibacterial activity against Staphylococcus aureus ATCC 29213 after 24 hrs by broth microdilution test; format: functional; conditions: ATCC 29213, 24 h
Method in brief: (§1)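 NCCLS broth microdilution in Mueller-Hinton broth with an inoculum of 5 × 10^5 cfu/mL. Compounds were dissolved in DMSO, diluted in sterile water, and tested as twofold dilutions from 512 to 0.5 µg/mL. Plates were incubated at 35 °C for 24 h. MIC is the lowest concentration preventing visible growth.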

Mus musculus [1] = test: Antiinflammatory activity against carrageenan-induced hind paw oedema in mouse assessed as inhibition of swelling thickness at 100 mg/kg, po after 270 mins; format: functional; conditions: 4.5 h
Method in brief: (§2)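 Fasted mice (n = 5–6) were dosed orally with the sample in 0.5% CMC/water. One hour later, carrageenan (0.5 mg/25 µl in 154 mM saline) was injected subplantar into the right hind paw. The right-minus-left footpad thickness difference was measured with dial gauge callipers every 90 min over 6 h. Inhibition % is calculated versus vehicle control; mean ± SEM, Student's t test.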

Candida albicans = test: Antifungal activity against Candida albicans ATCC 90028 after 48 hrs by broth microdilution test; format: functional; conditions: ATCC 90028, 48 h
Method in brief: (§3)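 Yeasts tested by NCCLS M27-A broth microdilution in RPMI 1640 (with L-glutamine, without sodium bicarbonate) with an inoculum of 0.5–2.5 × 10^3 cfu/mL. Compounds were prepared from DMSO solution diluted in water as twofold dilutions from 512 to 0.5 µg/mL. Plates were incubated at 35 °C for 48 h. MIC is the lowest concentration giving no visible growth.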

Mus musculus [2] = test: Antiinflammatory activity against carrageenan-induced hind paw oedema in mouse assessed as swelling thickness at 50 mg/kg, po after 180 mins; format: functional; method in brief: as §2
Mus musculus [3] = test: Analgesic activity in mouse assessed as inhibition of acetic acid induced-abdominal writhing at 100 mg/kg, ip by Koster test; format: functional; conditions: Abdomen, route intraperitoneal
Pichia kudriavzevii = test: Antifungal activity against Candida krusei ATCC 6258 after 48 hrs by broth microdilution test; format: functional; conditions: ATCC 6258, 48 h; method in brief: as §3
Mus musculus [4] = test: Antiinflammatory activity against carrageenan-induced hind paw oedema in mouse assessed as swelling thickness at 200 mg/kg, po after 360 mins; format: functional; method in brief: as §2
Pseudomonas aeruginosa = test: Antibacterial activity against Pseudomonas aeruginosa ATCC 27853 after 24 hrs by broth microdilution test; format: functional; conditions: ATCC 27853, 24 h; method in brief: as §1
Mus musculus [5] = test: Antiinflammatory activity against carrageenan-induced hind paw oedema in mouse assessed as swelling thickness at 50 mg/kg, po after 90 mins; format: functional; method in brief: as §2
Mus musculus [6] = test: Antiinflammatory activity against carrageenan-induced hind paw oedema in mouse assessed as swelling thickness at 50 mg/kg, po after 270 mins; format: functional; method in brief: as §2
Candida parapsilosis = test: Antifungal activity against Candida parapsilosis ATCC 22019 after 48 hrs by broth microdilution test; format: functional; conditions: Lodderomyces parapsilosis, ATCC 22019, 48 h; method in brief: as §3
Enterococcus faecalis = test: Antibacterial activity against Enterococcus faecalis ATCC 29212 after 24 hrs by broth microdilution test; format: functional; conditions: ATCC 29212, 24 h; method in brief: as §1
Mus musculus [7] = test: Analgesic activity in mouse assessed as inhibition of hind paw lick at 100 mg/kg, ip by hot plate test; format: functional; conditions: route intraperitoneal
Mus musculus [8] = test: Antiinflammatory activity against carrageenan-induced hind paw oedema in mouse assessed as inhibition of swelling thickness at 200 mg/kg, po after 180 mins; format: functional; conditions: 3 h; method in brief: as §2
Mus musculus [9] = test: Toxicity in mouse assessed as ulceration effect at 200 mg/kg; format: functional, organism-based; set-up: dose 200 mg/kg
Method in brief: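 Mice given 200 mg/kg orally in the carrageenan oedema study were killed under deep ether anaesthesia 6 h after treatment. Stomachs were opened along the greater curvature and examined under a dissecting microscope for lesions or bleeding. Result is expressed as the ratio of ulcerated animals per group.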

Escherichia coli = test: Antibacterial activity against Escherichia coli ATCC 25922 after 24 hrs by broth microdilution test; format: functional; conditions: ATCC 25922, 24 h; method in brief: as §1
Mus musculus [10] = test: Antiinflammatory activity against carrageenan-induced hind paw oedema in mouse assessed as inhibition of swelling thickness at 100 mg/kg, po after 90 mins; format: functional; conditions: 1.5 h; method in brief: as §2
Mus musculus [11] = test: Antiinflammatory activity against carrageenan-induced hind paw oedema in mouse assessed as inhibition of swelling thickness at 100 mg/kg, po after 180 mins; format: functional; conditions: 3 h; method in brief: as §2
Mus musculus [12] = test: Antiinflammatory activity against carrageenan-induced hind paw oedema in mouse assessed as swelling thickness at 50 mg/kg, po after 360 mins; format: functional; method in brief: as §2
Mus musculus [13] = test: Antiinflammatory activity against carrageenan-induced hind paw oedema in mouse assessed as inhibition of swelling thickness at 200 mg/kg, po after 270 mins; format: functional; conditions: 4.5 h; method in brief: as §2
Mus musculus [14] = test: Antiinflammatory activity against carrageenan-induced hind paw oedema in mouse assessed as inhibition of swelling thickness at 200 mg/kg, po after 90 mins; format: functional; conditions: 1.5 h; method in brief: as §2
Mus musculus [15] = test: Antiinflammatory activity against carrageenan-induced hind paw oedema in mouse assessed as inhibition of swelling thickness at 100 mg/kg, po after 360 mins; format: functional; conditions: 6 h; method in brief: as §2
Mus musculus [16] = test: Antiinflammatory activity against carrageenan-induced hind paw oedema in mouse assessed as inhibition of swelling thickness at 50 mg/kg, po after 90 mins; format: functional; conditions: 1.5 h; method in brief: as §2
Mus musculus [17] = test: Antiinflammatory activity against carrageenan-induced hind paw oedema in mouse assessed as swelling thickness at 100 mg/kg, po after 270 mins; format: functional; method in brief: as §2
Mus musculus [18] = test: Antiinflammatory activity against carrageenan-induced hind paw oedema in mouse assessed as inhibition of swelling thickness at 200 mg/kg, po after 360 mins; format: functional; conditions: 6 h; method in brief: as §2
Mus musculus [19] = test: Antiinflammatory activity against carrageenan-induced hind paw oedema in mouse assessed as swelling thickness at 100 mg/kg, po after 360 mins; format: functional; method in brief: as §2
Mus musculus [20] = test: Antiinflammatory activity against carrageenan-induced hind paw oedema in mouse assessed as swelling thickness at 100 mg/kg, po after 180 mins; format: functional; method in brief: as §2
Mus musculus [21] = test: Analgesic activity in mouse assessed as inhibition of acetic acid induced-abdominal writhing at 200 mg/kg, ip by Koster test; format: functional; conditions: Abdomen, route intraperitoneal

| Structure (SMILES) | MIC (Staphylococcus aureus) [µg/mL] | MIC (Candida albicans) [µg/mL] | Activity (Mus musculus [2]) [%] | inhibition in vivo at 100 mg/kg (Mus musculus [3]) [%] | MIC (Pichia kudriavzevii) [µg/mL] | MIC (Pseudomonas aeruginosa) [µg/mL] | Activity (Mus musculus [6]) [%] | MIC (Candida parapsilosis) [µg/mL] | MIC (Enterococcus faecalis) [µg/mL] | inhibition in vivo at 100 mg/kg (Mus musculus [7]) [%] | inhibition in vivo at 200 mg/kg (Mus musculus [8]) [%] | Activity (Mus musculus [9]) | MIC (Escherichia coli) [µg/mL] | inhibition in vivo at 100 mg/kg (Mus musculus [10]) [%] | inhibition in vivo at 100 mg/kg (Mus musculus [11]) [%] | Activity (Mus musculus [12]) [%] | inhibition in vivo at 200 mg/kg (Mus musculus [13]) [%] | inhibition in vivo at 200 mg/kg (Mus musculus [14]) [%] | Activity (Mus musculus [17]) [%] | inhibition in vivo at 200 mg/kg (Mus musculus [18]) [%] | further results |
| --- | --- | --- | --- | --- | --- | --- | --- | --- | --- | --- | --- | --- | --- | --- | --- | --- | --- | --- | --- | --- | --- |
| Cc1ccc2oc(=O)n(Cc3n[nH]c(=S)n3C)c2c1 | > 512 | 512 (≈ 1850 µM) | 85.1 | 49.6 | 512 (≈ 1850 µM) | 512 (≈ 1850 µM) | 120.7 | 256 (≈ 926 µM) | > 512 | 2.2 | 38.6 | Not toxic | 512 (≈ 1850 µM) | 79.8 | 11.8 | 97.8 | 15.8 | 42 |  |  | inhibition in vivo at 100 mg/kg (Mus musculus [1]): 14.8%; Activity (Mus musculus [4]): 79.1%; Activity (Mus musculus [5]): 67.5%; inhibition in vivo at 100 mg/kg (Mus musculus [15]): 27.4% |
| Cc1ccc2oc(=O)n(CC(=O)N/N=C/c3ccc(Br)cc3)c2c1 | > 512 | 64 (≈ 165 µM) | 94.6 | 72.6 | 256 (≈ 659 µM) | > 512 | 95.9 | 128 (≈ 330 µM) | > 512 | 20.3 | 46.9 | Toxic | > 512 | 44.4 | 43.7 | 83 | 11.1 |  | 92 |  | Activity (Mus musculus [4]): 84.4%; inhibition in vivo at 50 mg/kg (Mus musculus [16]): 1.9%; inhibition in vivo at 100 mg/kg (Mus musculus [15]): 19.1% |
| CCNc1nnc(Cn2c(=O)oc3ccc(C)cc32)s1 | 512 (≈ 1760 µM) | 512 (≈ 1760 µM) | 90.1 | 68.5 | 512 (≈ 1760 µM) | 512 (≈ 1760 µM) | 102.8 | 256 (≈ 882 µM) | > 512 | 25.4 | 71.3 |  | 512 (≈ 1760 µM) | 84.8 | 33.8 | 94 | 45.4 | 85.3 |  | 11.1 | inhibition in vivo at 100 mg/kg (Mus musculus [1]): 7.1%; inhibition in vivo at 50 mg/kg (Mus musculus [16]): 7.9% |
| CNc1nnc(Cn2c(=O)oc3ccc(C)cc32)s1 | 512 (≈ 1850 µM) | 256 (≈ 926 µM) | 101.3 | 73.8 | 256 (≈ 926 µM) | 512 (≈ 1850 µM) | 106.8 | 256 (≈ 926 µM) | 512 (≈ 1850 µM) | 54.3 | 46.9 |  | 512 (≈ 1850 µM) | 62.7 | 21.4 | 96 | 33.3 | 63.5 | 110.4 | 14.5 | Activity (Mus musculus [19]): 106.7%; Activity (Mus musculus [5]): 66% |
| COc1ccc(/C=N/NC(=O)Cn2c(=O)oc3ccc(C)cc32)cc1 | 256 (≈ 754 µM) | 128 (≈ 377 µM) | 82.3 | 65.7 | 128 (≈ 377 µM) | 256 (≈ 754 µM) | 108.8 | 512 (≈ 1510 µM) | 128 (≈ 377 µM) | 27.5 | 65.2 | Toxic | 512 (≈ 1510 µM) | 82.4 |  | 87.2 | 38.3 | 87.9 | 95.4 |  | Activity (Mus musculus [20]): 100.8%; Activity (Mus musculus [4]): 86.2%; inhibition in vivo at 50 mg/kg (Mus musculus [16]): 19.5%; inhibition in vivo at 100 mg/kg (Mus musculus [15]): 17.5% |
| CCn1c(Cn2c(=O)oc3ccc(C)cc32)n[nH]c1=S | 512 (≈ 1760 µM) | 512 (≈ 1760 µM) | 91.1 | 43.5 | 256 (≈ 882 µM) | 256 (≈ 882 µM) | 147.3 | 256 (≈ 882 µM) | 512 (≈ 1760 µM) | 36.2 | 31.8 | Not toxic | 512 (≈ 1760 µM) | 57.1 |  | 146.7 | 25.9 | 56.5 | 117.6 | 19.7 | Activity (Mus musculus [19]): 87.1%; Activity (Mus musculus [20]): 95.9%; Activity (Mus musculus [5]): 82.9% |
| Cc1ccc2oc(=O)n(CC(=O)NNC(=S)Nc3ccccc3)c2c1 | 256 (≈ 718 µM) | 256 (≈ 718 µM) | 140.9 | 55.6 | 256 (≈ 718 µM) | 256 (≈ 718 µM) | 162.6 | 128 (≈ 359 µM) | 512 (≈ 1440 µM) | 23.9 | 53.4 | Not toxic | 256 (≈ 718 µM) | 79.8 | 31.3 | 153.3 | 30.5 | 40.3 | 92 | 34.1 | Activity (Mus musculus [19]): 79.2% |
| CC(=O)Oc1ccccc1C(=O)O [ASPIRIN] |  |  |  |  |  |  |  |  |  |  |  |  |  |  |  |  |  |  |  |  | inhibition in vivo at 200 mg/kg (Mus musculus [21]): 65.7% |
